# Source: PubChem BioAssay (Broad Institute)
# An excerpt weighted towards active compounds, which were near 1.4% of everything screened.
# GSK3A inh: inhibitors of human GSK-3 alpha kinase | actives 0.1% (n = 320,000) | P49840 | ADP-Glo luminescence, 60 min | AID 2650 | inhibition, % at 10 µM;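 active means more than half of replicates show inhibition above 20%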;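 further: GST-tagged GSK-3 alpha with peptide substrate and 25 µM ATP; 0% = DMSO neutral wells and 100% = GW8510 positive control wells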
# INS-1E GSIS act: GLuc luminescence reporter in INS-1E cells, primary screen for activators of glucose-dependent secretion of insulin. INS-1E GLuc reporter insulin secretion, 2-3 h. activation, % at 16.6 µM. actives 0.61% (n = 370,000). AID 743287;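 active means lowest replicate activation of at least 40%, so every replicate reaches that level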;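 further: 0% = median of neutral control wells and 100% = median of IBMX positive control wells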
# CDK5 p35 inh: blocks human CDK5/p35 kinase activity; Recombinant CDK5/p35, ADP-Glo luminescence, 60 min; inhibition, % at 10 µM; actives 0.01% (n = 330,000);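 active means highest replicate inhibition of at least 50% and at least 75% of replicates reaching 50%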;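 further: plate controls were DMSO neutral control for no effect and GW8510 at 10 µM for full effect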
# Target sequence (Q00535 whole entry, looked up): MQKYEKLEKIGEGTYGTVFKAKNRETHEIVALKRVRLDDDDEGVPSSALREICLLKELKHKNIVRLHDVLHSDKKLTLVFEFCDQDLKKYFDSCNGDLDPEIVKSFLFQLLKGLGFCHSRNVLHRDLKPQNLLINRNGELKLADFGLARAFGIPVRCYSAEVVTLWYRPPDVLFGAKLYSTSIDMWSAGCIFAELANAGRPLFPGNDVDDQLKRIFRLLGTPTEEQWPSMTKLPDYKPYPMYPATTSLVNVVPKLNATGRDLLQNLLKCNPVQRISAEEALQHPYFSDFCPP
# Target sequence (Q15078 whole entry, looked up): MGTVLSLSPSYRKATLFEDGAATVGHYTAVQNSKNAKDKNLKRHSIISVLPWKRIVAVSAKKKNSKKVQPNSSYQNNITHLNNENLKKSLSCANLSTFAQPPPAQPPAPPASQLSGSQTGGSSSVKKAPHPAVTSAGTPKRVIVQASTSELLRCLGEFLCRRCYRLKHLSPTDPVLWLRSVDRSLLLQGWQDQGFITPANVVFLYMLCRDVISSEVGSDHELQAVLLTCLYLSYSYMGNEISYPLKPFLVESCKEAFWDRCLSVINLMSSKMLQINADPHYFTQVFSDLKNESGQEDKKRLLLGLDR
# Env fusion inh: inhibitors of HIV Env-mediated cell fusion | HeLa-JRFL Env/CEM21 cell fusion, luciferase | inhibition, % at 12.3 µM | actives 1.1% (n = 360,000);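 active means mean replicate inhibition score of at least 50 and every replicate individually at or above 50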;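 further: 0% = plate neutral controls and 100% = maraviroc near 300 nM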
# STK33 kinase inh: inhibitors of human STK33 kinase | Q9BYT3 | purified STK33, MBP phosphorylation, ADP-Glo luminescence | inhibition, % at 10 µM | actives 0.073% (n = 320,000);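 active means inhibition at or above 25%, using the most active replicate where run in duplicate; inactive means inhibition below 25%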
# GSK3B inh: inhibitors of human GSK3beta kinase. GST-GSK3beta kinase, ADP-Glo luminescence, 60 min; hits give low values. activity score (negative = inhibition), % at 10 µM. actives 0.038% (n = 300,000). AID 2097;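 active means more than half of replicate wells score below -50%, meaning over 50% inhibition versus plate controls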;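 further: 0% = median DMSO wells and -100% = median GW8510 positive control wells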
#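 Assay system: GST-fused GSK3beta enzyme, cell-free / Medium: Tris pH 7.5 buffer with MgCl2, DTT, BSA, heparin / Also added: peptide substrate plus 25 µM ATP (final) / Compound: 10 µM single point / Timing: kinase reaction with compound 60 min at room temperature / Detection: ADP-Glo luminescence / Benchmarks: DMSO neutral wells and GW8510 at 20 µM as positive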
# * = called active by the depositor; ? = inconclusive; . = no result shown; + = active, no number; ! = not active in a repeat; [ ] = dose if it differs, or a comment.
SMILES,GSK3A inh,INS-1E GSIS act,CDK5 p35 inh,Env fusion inh,STK33 kinase inh,GSK3B inh
COc1ccc(C=C(C#N)c2ccc(OC)cc2)cc1,.,22.3,-0.4,.,.,.
CN1C(=O)c2cc(NC(=O)c3cccc(F)c3)ccc2OC[C@H]2O[C@H](CC(=O)O)CC[C@@H]21,.,-5.2,.,7.2[16.7 µM],.,.
O=C(Nc1nc(-c2ccccc2)cs1)C1CCCN(S(=O)(=O)c2ccccc2)C1 (configuration not stated),.,-1.1,2.7,96.6*,.,-1.2
COc1ccc2c3c([nH]c2c1)[C@@H](CO)N(C(=O)c1cccnc1)CC31CCN(C(=O)c2cccnc2)CC1,.,8.8,.,.,.,.
COc1cc2c(cc1OC)-c1cc(Nc3ccccc3)nc(=O)n1CC2,-0.1,.,-0.8,13.2,0.9,0.2
O=S(=O)(c1ccc(=S)[nH]c1)N1CCOCC1,-1.9,16.4,-2.5,11.0,-0.2,.
O=C(C[C@H]1C=C[C@H](NS(=O)(=O)c2ccccc2)[C@H](CO)O1)N1CCC(Cc2ccccc2)CC1,.,-15.3,.,.,.,.
C[C@@H]1CN([C@@H](C)CO)C(=O)c2cc(NC(=O)CCCN(C)C)ccc2O[C@@H](C)CCCCO[C@H]1CN(C)C(=O)CCCN(C)C,.,25.4,.,.,.,.
C/C(=N/NS(=O)(=O)c1ccc(C(C)C)cc1)c1ccncc1,-1.8,-17.2,0.4,2.7,-0.6,-2.0
FC(F)(F)c1cc(CCN2CCNC[C@H]2Cc2cccc3ccccc23)cc(C(F)(F)F)c1,-0.9,+,3.0,11.2,0.2,-5.7
CCC(C(=O)Nc1ccncc1)c1ccccc1 (configuration not stated),-0.4,6.1,0.7,3.1,-0.4,1.6
c1coc(C2Nc3ccccc3-c3nc4ccccc4n32)c1 (configuration not stated),5.4,-11.6,2.9,.,36.3*,0.2
CC[C@@H](C)[C@H](CNC)NC[C@@H](Cc1cccc2ccccc12)NCCc1cccc(C(F)(F)F)c1,16.7,+,1.4,?,0.1,-5.2
O=C(NCCc1ccncc1)[C@@H]1[C@@H](CO)[C@@H]2Cn3c(ccc(-c4cccnc4)c3=O)[C@@H]2N1C(=O)C1CC1,.,-3.4,.,.,.,.
Cc1cc(NC(=O)/C=C/c2ccc(Cl)cc2)no1,-0.7,49.5*,0.2,-23.6,-1.0,0.6
C[C@H]1CN([C@@H](C)CO)C(=O)Cc2cc(NC(=O)Cc3ccccc3)ccc2O[C@@H]1CN(C)S(=O)(=O)c1ccccc1,.,5.4,.,9.3[16.7 µM],.,.
O=C(C[C@@H]1C=C[C@@H](NC(=O)C2CCC2)[C@H](CO)O1)NCc1ccccc1Cl,.,-0.5,.,-4.5[16.7 µM],.,.
CCNc1nc(NCC)n2c(SCC(=O)N(CC)C3CCCCC3)nnc2n1,-1.7,73.7*,-0.6,-10.8,-1.7,0.3
COc1ccc2c3c([nH]c2c1)[C@@H](CO)N(Cc1ccccc1)CC31CN(C)C1,.,-7.9,.,.,.,.
O=C(CSc1nc2[nH]ncc2c(=O)n1-c1ccccc1)NCCc1ccccc1,54.4*,4.3,-4.0,-7.3,0.4,-38.0
O=C(CN1CCN(c2nc(-c3ccc(Cl)cc3)cs2)CC1)NCc1ccco1,.,-27.0,-0.3,60.3*,.,0.8
CNC[C@@H]1Oc2ccc(NS(=O)(=O)c3ccc(C)cc3)cc2C(=O)N([C@H](C)CO)C[C@@H]1C,.,-8.1,.,.,.,.
COc1ccc(CC2C(=O)NC(C)C(=O)N(C)C3Cc4ccc(cc4)Oc4cc(ccc4O)CC(C(=O)NC(C)C(=O)NC(C)C(=O)N2C)N(C)C3=O)cc1 (configuration not stated),.,-25.3,-1.1,77.1*,.,.
CN(Cc1cnc2nc(N)nc(N)c2n1)c1ccc(C(=O)NC(CCC(=O)O)C(=O)O)c2ccccc12 (configuration not stated),.,27.5,0.7,64.3*,.,.
C[C@@H]1CN([C@H](C)CO)C(=O)c2cc(C#Cc3ccncc3)cnc2O[C@@H]1CN(C)S(=O)(=O)c1ccccc1F,.,10.1,.,60.4*[16.7 µM],.,.
COc1cc(O)c(C(C)=O)c2c1C=CC(C)(C)O2,.,-4.1,-0.5,.,.,.
CC[C@@]12C(=O)N(c3cccc(F)c3)C(=O)N1[C@H](c1ccc(Cl)cc1)[C@@H]1C(=O)N(C3CCCCC3)C(=O)[C@@H]12,.,2.6,-1.1,95.2*,0.6,1.2
COC(=O)COc1cc(OCC(=O)OC)c2c(-c3ccccc3)cc(=O)oc2c1,-1.7,64.1*,-0.6,-11.9,-0.3,-1.2
CN(C)C(=O)CCC(=O)N1CCCC(C(=O)c2ccc3c4c(cccc24)CC3)C1 (configuration not stated),-2.2,-13.0,0.4,80.5*,-0.7,-0.4
